# cytoskel mod: modifiers of cytoskeleton assembly; HUVEC TNFa F-actin phalloidin imaging, high content; inhibition, % at 2 µM; 91,000 tested, 0.18% active; AID 836;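 active means inhibition above the batch mean plus 3 SD and confirmed as a hit by visual image inspection, cut at about 30% in these data, passing the limit was not always enough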
# E-sel TNF inh: blocks E-selectin expression induced by TNF alpha; HUVEC TNFa-induced E-selectin immunofluorescence, high content; inhibition, % at 2 µM; 120,000 tested, 0.71% active; AID 1246;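 active means inhibition above the batch mean plus 3 SD, and confirmed as a hit on visual image review, cut at about 43% in these data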;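 further: 0% = TNF-stimulated DMSO wells and 100% = unstimulated control wells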
# PLK1 kinase inh: blocks human PLK1 kinase activity | inhibition, % at 10 µM | P53350 | recombinant PLK1 kinase, TR-FRET peptide phosphorylation | 97,000 tested, 0.53% active;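 active means inhibition of 50% or more in the single-concentration screen; inactive means inhibition below 50%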;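 further: 0% = DMSO max control and 100% = H-89 dihydrochloride min control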
# Target sequence (P53350 whole entry, looked up): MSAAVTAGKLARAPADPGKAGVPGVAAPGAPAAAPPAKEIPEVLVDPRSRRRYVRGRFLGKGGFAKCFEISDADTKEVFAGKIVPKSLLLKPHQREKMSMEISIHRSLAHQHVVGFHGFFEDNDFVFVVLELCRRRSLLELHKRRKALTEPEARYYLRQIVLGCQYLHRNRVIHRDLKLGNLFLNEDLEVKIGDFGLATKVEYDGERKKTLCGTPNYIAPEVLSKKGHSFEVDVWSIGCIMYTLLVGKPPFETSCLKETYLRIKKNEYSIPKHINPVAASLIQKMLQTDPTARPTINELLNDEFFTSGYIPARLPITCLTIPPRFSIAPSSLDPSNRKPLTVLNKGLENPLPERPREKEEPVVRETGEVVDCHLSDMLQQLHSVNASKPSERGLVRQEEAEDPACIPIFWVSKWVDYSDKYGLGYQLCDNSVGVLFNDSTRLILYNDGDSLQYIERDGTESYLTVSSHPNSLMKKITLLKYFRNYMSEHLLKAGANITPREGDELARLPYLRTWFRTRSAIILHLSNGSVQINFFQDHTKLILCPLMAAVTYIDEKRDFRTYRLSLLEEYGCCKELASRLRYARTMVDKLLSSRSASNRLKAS
# Rev-RRE block: disrupts HIV-1 Rev binding to RRE RNA; P05866; Rev peptide-RRE RNA binding, FRET; inhibition, % at 8 µM; 97,000 tested, 0.79% active;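 active means inhibition above the screen-wide mean plus 3 SD, cut at about 35% in these data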;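 further: 0% = median DMSO wells and 100% = median Neomycin B control wells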
# Target sequence (P05866 whole entry, looked up): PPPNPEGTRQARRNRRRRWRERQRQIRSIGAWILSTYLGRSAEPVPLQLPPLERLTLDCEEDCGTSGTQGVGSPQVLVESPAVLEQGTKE
#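 Test system: labelled RRE RNA duplex and labelled Rev peptide. Times: 5 min compound–RNA preincubation, then 15 min with peptide, 25 °C. Doses: single-dose 8 µM. Measured by: FRET, excitation 480 nm, emission 540 nm donor and 671 nm acceptor. Measure: % inhibition of FRET ratio versus controls.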
# FAK blocker: FAK (human) kinase inhibition; biochemical FAK kinase activity assay; inhibition, %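 (tested at 7 µM)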; 97,000 tested, 0.84% active;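 further: 0% = DMSO and 100% = reference compound high control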
# Plk1 PBD FP: blocks phosphopeptide binding to human Plk1 polo box domain; P53350; Plk1 PBD phosphopeptide binding, fluorescence polarization; inhibition, %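 (tested at about 20 µM)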; 97,000 tested, 0.13% active; AID 693; in the data active means inhibition above about 34%, passing the limit was not always enough
# FAK inh conf: confirmation of human focal adhesion kinase (FAK) inhibitors. inhibition, % at 7 µM. FAK kinase biochemical inhibition assay. 750 tested, 28% active. shares compounds with FAK blocker
# * marks the source's active call; other numbers are inactive results; nt = no result shown; [ ] = another dose, or the depositor's remark. In the library only some 2.2% were active in any assay of this set; here they are far more common. Unless noted, no stated cut-off is given here; in the data, active means inhibition above about 19%; inactive means the rest.
SMILES,cytoskel mod,E-sel TNF inh,PLK1 kinase inh,Rev-RRE block,FAK blocker,Plk1 PBD FP,FAK inh conf
CC12CC3(C)CC(C)(C1)CC(C(=O)Nc1nn[nH]n1)(C2)C3,-3.1,14.1,-8.0,3.4,-1.4,10.5,nt
CN1CCc2c(sc3ncn4nc(-c5ccccc5O)nc4c23)C1,-10.8,4.8,41.7,27.1,23.2*,34.0,27.9*
CCn1c(=O)cc(SCC(=O)Nc2ccc3c(c2)OCO3)c2ccccc21,nt,13.7,-6.6,3.5,-0.2,17.2,nt
COc1cc(CNc2ccc(O)cc2)cc(Br)c1OCc1ccccc1F,nt,14.2,nt,nt,nt,nt,nt
Cc1cc(C)c2c3c(sc2n1)C1(CCSCC1)C(C#N)=C(N)O3,-6.3,-16.4,-6.8,1.9,1.7,5.1,nt
COCCn1c(=O)[nH]c2cc(C(=O)NCCc3ccc(S(N)(=O)=O)cc3)ccc2c1=O,nt,-55.4,nt,nt,nt,nt,nt
Nc1[nH]nc2nc(N3CCOCC3)nc(-c3ccccc3)c12,23.3,nt,68.0*,8.8,23.5*,-7.0,4.1
CC(=O)Nc1cc(OC(C)=O)c2nonc2c1OC(C)=O,-2.8,9.2,4.6,4.7,57.3*,53.6*,3.0
COC(=O)CSc1nc(C(C)C)nc2ccccc12,12.3,-2.5,-11.9,-0.3,40.4*,3.2,22.6*
N#Cc1c(-c2ccco2)cc(-c2ccccn2)nc1N,-39.9,7.2,-1.4,4.9,11.3,36.2,nt
COc1cccc(-n2nnnc2SCC(=O)Nc2nc3c(s2)CCCC3)c1,-7.8,-21.8,-11.9,12.1,5.2,7.0,nt
Fc1ccc2[nH]c3c(N4CCN(C5CCCCC5)CC4)ncnc3c2c1,nt,15.2,nt,nt,nt,nt,nt
Cc1nnc(SCc2ccccc2)n1N,nt,17.8,nt,nt,nt,nt,nt
Cc1cc(C)c(NC(=O)CC(C)(C)C)c(Cl)c1,10.2,-45.1,-3.4,5.0,72.7*,-33.9,1.9
Clc1ccc(-c2n[nH]c3c2CCC3)cc1Cl,9.1,-0.6,5.7,14.2,27.9*,1.5,15.4
COc1ccc(NC(=O)CSc2c3c(nc4ccccc24)CCCC3)c(OC)c1,nt,5.1,nt,nt,nt,nt,nt
CCCOc1ccc(/C=N/O)cc1,22.4,-5.1,-11.2,8.3,1.7,-33.2,nt
CC1(c2ccc3ccccc3c2)NC(=O)N(CC(=O)Nc2cccc(S(=O)(=O)N3CCOCC3)c2)C1=O (stereo unspecified),nt,20.0,nt,nt,nt,nt,nt
CCN1C=CC(=C2C(=O)c3ccccc3C2=O)C=C1,-12.8,3.1,-11.6,11.4,36.4*,16.8,11.2
CSc1nc(SCCO)c2sc3nc(-c4ccco4)c4c(c3c2n1)CC(C)(C)OC4,-4.4,nt,-12.7,3.5,28.3*,-14.2,1.2
CN1c2ccccc2C(C)(C)C12C=Nc1c(cc(N3CCOCC3)c3ccccc13)O2 (stereo unspecified),9.8,1.0,-7.5,9.5,39.9*,-5.9,-1.8
COc1cc(CNCc2ccccn2)ccc1OCc1cccc(Cl)c1,6.1,nt,-15.6,2.0,1.3,2.3,nt
Cc1oc(-c2ccccc2)cc1C(=O)Nc1cccc2ccccc12,-28.4,-4.7,-13.6,-1.3,25.9*,16.5,24.6*
CN(C(=O)COC(=O)c1ccc([N+](=O)[O-])cc1N)c1ccccc1,nt,-2.0,nt,nt,nt,nt,nt
Cc1nn(Cc2ccc(Cl)cc2)c(C)c1NC(=O)CCCn1nc([N+](=O)[O-])c(Cl)c1C,nt,-7.2,nt,nt,nt,nt,nt
SMILES,cytoskel mod,E-sel TNF inh,PLK1 kinase inh,Rev-RRE block,FAK blocker,Plk1 PBD FP,FAK inh conf
O=C(CSc1nnc(COc2cccc3cccnc23)o1)N1CCc2ccccc21,-12.2,-2.7,-6.9,10.3,19.6*,0.4,8.0
Cc1ccc(N2CC(C(=O)Nc3ccc4c(c3)OCO4)CC2=O)cc1 (stereo unspecified),23.3,16.7,-15.1,6.2,40.5*,12.0,2.0
COCCCNc1c2c3c(cccc3[nH]c1=O)C(=O)c1ccccc1-2,7.8,nt,-157.6,141.1*[fluorescence artefact?],20.3*,18.2,9.8
CCOC(=O)N1CC=C2C(C#N)=C(N)C(C#N)(C#N)[C@H](c3ccsc3)[C@H]2C1,26.2,-1.8,-10.6,21.8,-1.6,-21.6,nt
O=C(COC(=O)C1CC2C=CC1C2)NCc1ccco1 (stereo unspecified),0.1,2.7,-12.2,-8.8,30.1*,23.6,3.0
Cc1ccc(OC/C(=N\O)C(C)(C)C)c([N+](=O)[O-])c1,nt,-21.5,nt,nt,nt,nt,nt
COc1ccc2c(CC(=O)Nc3ncc(C)s3)coc2c1,nt,9.3,nt,nt,nt,nt,nt
O=C(Nc1ccccc1)c1ccc2nc(-c3ccco3)c(-c3ccco3)nc2c1,-39.4,-10.9,5.8,5.2,20.5*,2.0,1.8
Cc1ccc2[nH]c3c(N4CCN(Cc5ccc6c(c5)OCO6)CC4)ncnc3c2c1,-24.4,18.1,5.6,15.6,38.3*,-5.1,18.0
c1ccc(-n2cnc3cc(NCc4cccs4)ccc32)cc1,-6.0,-11.2,-2.5,3.2,22.8*,-7.9,7.9
Nc1cc(=O)[nH]c(=S)n1-c1cccc(C(F)(F)F)c1,nt,-2.0,2.8,15.4,-2.5,-23.8,nt
CC(=O)Oc1ccc(-c2csc(Nc3cccnc3)n2)cc1,-13.2,28.2,-2.9,2.8,20.1*,-1.9,3.8
CCc1ccc(-c2cc(C(F)(F)F)n3nc(C(=O)Nc4c(C)nn(Cc5ccc(F)cc5)c4C)cc3n2)s1,-2.3,-9.2,-13.2,2.8,-3.6,7.8,nt
O=C(Cc1cccs1)Nc1ccc(-c2nnn(CC(=O)N3CCOCC3)n2)cc1,nt,nt,-17.4,-2.3,24.9*,13.8,3.9
Cc1ccc(-c2onc3ccc(C=O)cc23)cc1,5.2,10.6,-6.8,9.6,22.4*,-11.8,29.6*
O=C1Nc2ccccc2C12OCC(COc1ccc(Cl)cc1)O2 (stereo unspecified),1.3,-6.8,-11.9,10.8,20.5*,-18.5,0.8
Nc1c(C(=O)NC2CCCC2)c2nc3ccccc3nc2n1/N=C/c1ccco1,2.4,-3.0,-8.9,13.6,0.0,-20.4,nt
COc1ccc(CCNC(=O)c2ccc(N(C)S(=O)(=O)c3ccc(C)cc3)cc2)cc1OC,nt,-11.2,nt,nt,nt,nt,nt
O=C(Cn1c(=O)n(Cc2ccco2)c(=O)c2c3c(sc21)CCCCC3)c1ccccc1,20.6,5.7,-16.9,1.6,30.4*,-17.3,3.0
CCc1ccc2c(c1)CCCN2C(=O)c1ccccc1C(=O)O,14.8,nt,-4.3,13.6,22.5*,17.9,3.2
COc1ccc(N2Cc3cccc(C(=O)NC(C)CCc4ccco4)c3C2=O)cc1 (stereo unspecified),-5.3,nt,-11.8,-15.8,33.3*,10.2,4.7
Cn1cnnc1SCC(=O)c1ccc2c(c1)OCCO2,-6.9,-0.6,-14.6,5.8,0.3,12.2,nt
O=C(CSc1nc2ccccc2c(=O)[nH]1)c1cccs1,7.8,-5.2,-10.3,5.8,3.7,4.8,nt
O=C(CS(=O)(=O)c1ccccc1)N1CCCCCC1,10.1,4.0,-7.1,7.9,-1.1,-13.0,nt
CC1=CC(=C2C(=O)c3ccccc3C2=O)C=C(C)N1Cc1ccco1,2.9,-20.5,-2.6,10.1,24.4*,4.4,5.4
COc1cc(OC)c(C(=O)NCCCN2CCOCC2)cc1OC,nt,-10.7,nt,nt,nt,nt,nt
O=C(CN1CCN(Cc2ccccc2)CC1)c1c[nH]c2ccccc12,1.2,4.1,-15.0,12.3,-0.8,-9.1,nt
O=C(COc1ccc(S(=O)(=O)N2CCCC2)cc1)NCCC1=CCCCC1,-2.0,7.4,-14.3,9.2,23.2*,-3.6,0.7
CN1C(=O)/C(=C/c2cc(C(C)(C)C)c(O)c(C(C)(C)C)c2)NC1=S,nt,29.4,nt,nt,nt,nt,nt
